Measured values as given in ChEMBL document CHEMBL2311335, “Increased hydrophobicity and estrogenic activity of simple phenols with silicon and germanium-containing substituents” (J Med Chem, 2013).
Calls of active or inactive are those of the source. No cut-off for these calls is given here.

Legend:
MCF7 [1] = assay: Estrogenic activity in human MCF7 cells assessed as cell proliferation at 10^-12 M to 10^-6 M after 7 days by WST-8 assay relative to estradiol; format: functional
[2] = Octanol-water partition coefficient, log P of the compound by HPLC analysis
MCF7 [3] = assay: Estrogenic activity in human MCF7 cells assessed as cell proliferation after 7 days by WST-8 assay; format: functional, cell-based
Summary of the method: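 Cells were seeded at 1.2 × 10³ per well in the same medium. Proliferation was read by WST-8 (2 h, absorbance at 450 nm). Viable cell number was plotted against log concentration and EC₅₀ taken from a sigmoidal fit.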

[4] = molecular target: T1, Estrogen receptor (Homo sapiens) (UniProt P03372); assay: (§1) Agonist activity at ER in human T47D-Kbluc cells at 10^-14 to 10^-7 M after 24 hrs by luciferase reporter gene assay; format: cell-based
T1 sequence (whole entry): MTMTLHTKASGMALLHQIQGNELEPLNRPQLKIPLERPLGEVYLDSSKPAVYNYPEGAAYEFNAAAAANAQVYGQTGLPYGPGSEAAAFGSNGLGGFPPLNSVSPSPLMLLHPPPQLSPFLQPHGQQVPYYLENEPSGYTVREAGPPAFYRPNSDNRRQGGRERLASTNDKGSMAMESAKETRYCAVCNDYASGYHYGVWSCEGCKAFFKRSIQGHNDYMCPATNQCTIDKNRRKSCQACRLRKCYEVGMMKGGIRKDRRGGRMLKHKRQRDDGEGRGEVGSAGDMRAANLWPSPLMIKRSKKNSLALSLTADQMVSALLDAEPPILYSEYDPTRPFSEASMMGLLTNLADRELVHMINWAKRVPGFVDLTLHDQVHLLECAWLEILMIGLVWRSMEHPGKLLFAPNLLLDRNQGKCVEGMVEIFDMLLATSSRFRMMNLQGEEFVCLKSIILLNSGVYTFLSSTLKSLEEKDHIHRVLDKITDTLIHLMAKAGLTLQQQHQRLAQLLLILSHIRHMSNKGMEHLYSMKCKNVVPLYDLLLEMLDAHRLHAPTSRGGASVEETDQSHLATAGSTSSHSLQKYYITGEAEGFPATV
Summary of the method: (§2)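 After 24 h at 37 °C, compounds were added at 10⁻¹⁴ to 10⁻⁷ M final in 0.1% DMSO final. After a further 24 h, Steady-Glo was added and luminescence read after 5 min.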

[5] = molecular target: T1, Estrogen receptor (Homo sapiens); assay: Displacement of [3H]estradiol from human recombinant ER at 10^-8 to 10^-7 M after 14 to 18 hrs by scintillation counting analysis; conditions: in the assay text read “10^-8 to 10^-4 M” for “10^-8 to 10^-7 M”
Summary of the method: (§3)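 Recombinant human ER was diluted in binding buffer (50 mM Tris pH 7.5, 10% glycerol, 0.1 mM BHA, 10 mM mercaptoethanol, 0.5% yeast extract) to 2–4 nM. It was incubated refrigerated for 14–18 h with 10⁻⁸ M [³H]estradiol final and 10⁻⁴–10⁻⁸ M competitor in DMSO. Bound ligand was captured on hydroxylapatite for 15 min at 0 °C, washed three times with Tris pH 7.3, and counted by scintillation. Run in duplicate.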

[6] = Dissociation constant, pKa of the compound
[7] = molecular target: Estrogen receptor (Homo sapiens) (UniProt P03372); assay: as §1; format: cell-based; summary of the method: as §2; remark: listed apart in the source
[8] = molecular target: Estrogen receptor (Homo sapiens) (UniProt P03372); assay: (§4) Displacement of [3H]estradiol from human recombinant ER after 14 to 18 hrs by scintillation counting analysis; summary of the method: as §3
[9] = molecular target: T1, Estrogen receptor (Homo sapiens); assay: as §4; summary of the method: as §3; remark: listed apart in the source

Row | Compound | logP [2] | EC50 (MCF7 [3]; Homo sapiens, MCF7, 168 h) [nM] | other results
1 | CCC(CC)(CC)c1ccc(O)cc1 | 5.03 | 23 | Activity [4]: Active; inhibition [5]: Active
2 | 4-Trimethylgermylphenol | 4.11 |  | pKa [6]: 10.2; EC50 (MCF7 [3]; mcf7): 100 nM
3 | CCC(C)(C)c1ccc(O)cc1 | 4.04 | 190 | 
4 | CC(C)(c1ccccc1)c1ccc(O)cc1 | 4.31 | 38 | 
5 | 4-Triphenylgermylphenol [listing 1 of 2 here] |  |  | Emax (MCF7 [1]): 47%
6 | CC(C)(C)c1ccc(O)cc1 |  | 870 | 
7 | 4-Triethylgermylphenol [listing 1 of 2 here] | 5.71 |  | EC50 (MCF7 [3]; mcf7): 2.1 nM
8 | 4-Triphenylgermylphenol [listing 2 of 2 here] | 6.97 |  | 
9 | 4-Triethylgermylphenol [listing 2 of 2 here] |  |  | Activity [7]: Active; inhibition [8]: Dose-dependent effect

Now from value to compound, other results behind:

Row | logP [2] | EC50 (MCF7 [3]; Homo sapiens, MCF7, 168 h) [nM] | Compound | other results
10 | 6.25 |  | Oc1ccc(C(c2ccccc2)(c2ccccc2)c2ccccc2)cc1 | Emax (MCF7 [1]; MCF7, 168 h): 16%
11 | 4.64 | 41 | CC[Si](C)(C)c1ccc(O)cc1 | 
12 | 6.83 |  | Oc1ccc([Si](c2ccccc2)(c2ccccc2)c2ccccc2)cc1 | Emax (MCF7 [1]; MCF7, 168 h): 29%
13 | 4.91 | 16 | C[Si](C)(c1ccccc1)c1ccc(O)cc1 | 
14 | 5.69 | 3.4 | CC[Si](CC)(CC)c1ccc(O)cc1 | Activity [4]: Active; inhibition [9]: Dose-dependent effect
15 | 4.12 | 63 | C[Si](C)(C)c1ccc(O)cc1 | pKa [6]: 10.1
